# Compound activity deposited in PubChem by several laboratories.
# This is a sample that favours compounds with a hit; in the whole collection about 2.6% have one here.
# rCAG RNA binder: binders of r(CAG) RNA repeats, primary screen, biochemical, fluorescence; r(CAG) RNA repeat, TO-PRO-1 dye displacement fluorescence; inhibition, % at 3 µM; 370,000 tested, 1.3% active; AID 651821, 2012;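 active means inhibition above the plate cutoff, the mean of all test compounds on that plate plus 3 SD, cut at about 35% in these data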;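 further: 0% = DMSO alone and 100% = 100 µM mitoxantrone as full dye displacement; higher means more dye released from RNA so lower well fluorescence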
# NR2E3 ag-1: NR2E3 agonists in two-hybrid cells, primary screen, cell-based, luminescence, CHO-S, Gal4-NCOR/VP16-NR2E3 | Photoreceptor-specific nuclear receptor (Homo sapiens), Q9Y5X4 | AID 602229, 2012 | inhibition of corepressor binding, % at 3.98 µM | 360,000 tested, 0.35% active | luciferase;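 active means inhibition above the mean of all tested compounds plus 3 SD, cut at about 70% in these data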;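 further: 0% = DMSO with NR2E3 transfected cells and 100% = cells lacking NR2E3 construct; higher means lower luciferase signal from less NR2E3 corepressor binding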
# Rev-erbA mod: modulators of Rev-erb alpha DNA binding, primary screen, biochemical, FITC-DNA, fluorescence polarization, uHTS | Nuclear receptor subfamily 1 group D member 1 (Homo sapiens), P20393 | Rev-erbα–FITC-DNA binding, 90 min | activity, % at 10 µM | 370,000 tested, 0.79% active;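 active means activity above about 14%, limit read from the data; passing the limit was not always enough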;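 further: 0% = DMSO wells with 35 nM protein and 100% = DMSO wells with 750 nM protein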
# Target sequence (P20393 whole entry, looked up): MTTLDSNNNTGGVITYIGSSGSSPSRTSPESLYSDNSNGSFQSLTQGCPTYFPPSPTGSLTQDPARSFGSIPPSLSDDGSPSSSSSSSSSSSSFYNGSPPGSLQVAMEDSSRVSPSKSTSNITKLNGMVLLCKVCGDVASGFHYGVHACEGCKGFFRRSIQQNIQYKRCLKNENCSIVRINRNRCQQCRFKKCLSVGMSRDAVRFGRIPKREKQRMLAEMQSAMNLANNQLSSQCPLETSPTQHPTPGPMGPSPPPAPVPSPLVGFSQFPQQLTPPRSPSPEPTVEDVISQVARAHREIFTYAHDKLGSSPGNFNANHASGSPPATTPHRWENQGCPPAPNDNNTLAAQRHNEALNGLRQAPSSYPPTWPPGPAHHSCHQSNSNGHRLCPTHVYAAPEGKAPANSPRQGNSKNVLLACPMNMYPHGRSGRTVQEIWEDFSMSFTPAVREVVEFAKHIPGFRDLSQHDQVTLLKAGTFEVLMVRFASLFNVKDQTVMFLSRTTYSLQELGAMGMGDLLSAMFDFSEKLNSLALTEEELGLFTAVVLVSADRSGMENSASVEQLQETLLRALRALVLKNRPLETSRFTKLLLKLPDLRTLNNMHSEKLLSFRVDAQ
# PG9 Ab binder: binders of HIV-1 gp120 antibody PG9, primary screen, biochemical, TR-FRET | inhibition, % at 6.7 µM | AID 624416, 2012 | TR-FRET gp120-PG9 antibody binding | HIV-1 gp120 / PG9 antibody interaction | 360,000 tested, 0.43% active; in the data active means inhibition above about 8.5%
# NR2E3 ag-2: inhibitors of NR2E3-RetCOR corepressor binding, primary screen, NR2E3 agonist project, biochemical, TR-FRET, GST-NR2E3, biotin-RetCOR; Photoreceptor-specific nuclear receptor (Homo sapiens), Q9Y5X4; AID 2300, 2010; 1536-well; inhibition of corepressor binding, % at 4.78 µM; 320,000 tested, 0.12% active;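 active means percent inhibition above the cutoff of mean plus 3 SD of all tested compounds, set per screening campaign, cut at about 20% in these data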;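 further: 0% = DMSO wells and 100% = biotin wells as full block of FRET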
#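 Material: NR2E3–RetCOR corepressor complex / Amount: 1.35 nM GST-NR2E3 / Medium: Tris pH 7.5 / Compound: single nominal compound dose of 4.8 µM / Incubation: 5 h at 4 °C / Technique: TR-FRET, Eu(K)-anti-GST donor, streptavidin-D2 acceptor, ex 340, em 617/671 nm / Read-out basis: percent loss of FRET ratio relative to control wells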
# * = called active by the depositor; · = not tested or not shown.
SMILES,rCAG RNA binder,NR2E3 ag-1,Rev-erbA mod,PG9 Ab binder,NR2E3 ag-2
C[C@H](NC(=O)c1cc2cc(Cl)ccc2n1C)C(=O)N1CCC(C(=O)O)CC1,2,-7,-2,-1,·
C[C@@H]1CN([C@H](C)CO)C(=O)CCCn2cc(nn2)CO[C@H]1CN(C)C(=O)Nc1ccnc(N2CCOCC2)c1,3,-29,5,-1,·
O=C(O)c1cc(S(=O)(=O)Nc2ccc3oc(=O)sc3c2)ccc1O,60*,·,1,-1,4
C=C[C@@]1(C)CC(=O)[C@]2(O)[C@@]3(C)[C@@H](O)CCC(C)(C)[C@@H]3[C@H](OC(=O)CCN(C)C)[C@H](OC(C)=O)[C@@]2(C)O1,·,·,3,·,·
N#Cc1ccccc1NC(=O)C1SC(=Nc2ccccc2)C(C(=O)Nc2ccc(Cl)cc2)=C1N (stereo not given),37*,2,0,1,1
O=C1c2c(O)cccc2C(C2OC(CO)C(O)C(O)C2O)c2cc(CO)cc(O)c21 (stereo not given),·,·,0,·,·
Cc1c(C(c2cccc([N+](=O)[O-])c2O)c2c(C)n(C)n(-c3ccccc3)c2=O)c(=O)n(-c2ccccc2)n1C,4,-16,5,-3,2
O=C(Nc1cccc(C(F)(F)F)c1)c1cccc2c(-c3cccnc3)coc12,·,-59,·,·,·
N#C/C(=C/c1cccn1-c1cccc(C(=O)O)c1)c1ccc(F)cc1,50*,-16,-6,0,·
CCCCN1/C(=C/c2ccc3ccccc3[n+]2CC)Sc2ccccc21,·,80*,·,·,·
O=S(=O)(O)c1cc(O)c2cc(Nc3ccccc3)ccc2c1,43*,3,-31,-4,·
O=C(/C=C/c1ccco1)c1cccc([N+](=O)[O-])c1,39*,-22,-6,-1,·
Cc1cc(C)c(NS(=O)(=O)c2ccccc2)c(C)c1,1,-2,2,3,·
CCN(CC)S(=O)(=O)c1cccc(NC(=O)CC2CCCC2)c1,1,0,1,1,0
CCC(C)(C)C1CCC2(CC1)NC(=O)N(CC(=O)N(C)CCOc1ccc(Cl)cc1)C2=O (stereo not given),1,-4,3,-2,·
CCCc1c(C(=O)N/N=C/c2ccc(C)o2)nnn1-c1nonc1N,3,-19,-4,2,·
CSc1ccccc1OCc1cc(C(=O)NCC(C)Oc2cccnc2)no1 (stereo not given),4,-28,-5,-3,·
Cc1nc2c(C(=O)NCCC3=CCCCC3)c[nH]n2c(=O)c1Cl,71*,21,-6,-3,0
Cc1cc(C(=O)N2CCC2(C)C(=O)NS(=O)(=O)c2cccc(Cl)c2)nn1C (stereo not given),2,-56,-5,1,·
O=C(Nc1ccccc1-c1nc2ccccc2s1)c1cccnc1Cl,2,-15,24,11*,2
CCOc1ccc(-c2cc3nc(C4CCN(C(=O)OC(C)(C)C)CC4)c(C(=O)O)cn3n2)cc1,70*,-4,1,0,-1
CSc1ccc(C2C(C#N)=C(N)N(c3ccccc3)C3=C2C(=O)CCC3)cc1 (stereo not given),-2,-19,-1,0,-1
O=S(c1ccccc1O)S(=O)c1ccccc1O (stereo not given),72*,5,-1,-2,·
COc1ccc(NC(=O)C2Cc3c(-c4ccncc4)ccnc3O2)cc1OC (stereo not given),0,-6,6,0,·
CCNC(=O)C1CCCN(C(=O)c2cc(C)oc2C)CC1 (stereo not given),1,-6,-3,-1,·
SMILES,rCAG RNA binder,NR2E3 ag-1,Rev-erbA mod,PG9 Ab binder,NR2E3 ag-2
CN(C(=O)c1ccncc1)c1ccccc1,1,-13,3,-2,1
COCCn1c(C)cc(C2=NNC(=NC3CC3)SC2)c1C,4,92*,-2,1,-4
Cc1ccc(NC(=O)CN2C(=O)N/C(=C/c3cc(C)n(-c4ccc(C(=O)O)cc4)c3C)C2=O)cc1,37*,-27,-8,-3,·
O=[N+]([O-])c1ccc2c(c1)CO[C@@]21O[C@H](CCO)C[C@H](O)[C@H]1O,1,0,-3,-2,·
Nc1ncnc2c1ncn2C1C=C(CO)C(O)C1O (stereo not given),·,74*,·,·,·
COc1ccc2oc(=O)c(-c3nc(C)cs3)cc2c1,7,-65,2,13*,3
CSc1ccc(NC(=O)CSc2nc3[nH]c(=O)cc(O)c3s2)cc1,56*,-3,3,-2,5
Cc1c(OC(C)C(=O)NC(Cc2c[nH]c3ccc(O)cc23)C(=O)O)ccc2c1oc(=O)c1ccccc12 (stereo not given),58*,-9,5,-3,1
O=C(NC1CCCC1)C1c2ccccc2OCC(=O)N1Cc1ccc2c(c1)OCO2 (stereo not given),0,-6,7,1,·
CCN(CC)S(=O)(=O)c1ccc(NC(=O)c2ccc(NS(C)(=O)=O)cc2)cc1,4,-4,-2,0,2
C/C(=N\OCc1nc2ccccc2c(=O)n1/N=C/c1cc([N+](=O)[O-])ccc1O)c1ccccc1,62*,-36,-4,-1,1
COc1ccc(S(=O)(=O)Nc2cccc3ccc(O)cc23)cc1,8,13,9,-3,-3
O=[N+]([O-])c1cc(Cl)c2cccnc2c1O,11,102*,7,0,0
CCOC(=O)C1Nc2ccc(Br)cc2C2C=CCC12 (stereo not given),63*,-9,-4,0,3
CC(C)(C)OC(=O)NCCCCCNC(=O)c1nc[nH]c1C(=O)NCc1ccc(CNC(=O)OC(C)(C)C)cc1,-4,79*,1,-1,·
C[C@H]1Cn2cnc(C(=O)N3CCN(C(=O)OC(C)(C)C)CC3)c2C(=O)N1,-1,·,6,-1,·
